pEC50: −log10 of the molar value.
What was measured:
[1] = target: T1, Sulfonylurea receptor 2, Kir6.2 (Homo sapiens, UniProt O60706+Q14654); test: Ability to open human urinary bladder Kir6.2 channel containing SUR2B in Ltk cells by FLIPR assay; assay type: functional, cell-based
Outline: (§1)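 Ltk- cells stably transfected with the Kir6.2/SUR2B exon 17- splice variant. Membrane potential was followed with DiBAC dye in a 96-well cell-based kinetic fluorescence (FLIPR) assay. The highest concentration tested was 10 µM. Each compound's maximal fluorescence response was expressed as % of the response to the reference opener.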

[2] = target: T2, Sulfonylurea receptor 2, Kir6.2 (Homo sapiens) (UniProt Q14654+O60706); test: Ability to open human urinary bladder Kir6.2 containing SUR2B in Ltk cells by FLIPR assay relative to P1075; assay type: functional, cell-based; outline: as §1
[3] = target: T1, Sulfonylurea receptor 2, Kir6.2; test: Activity against pig bladder KATP channel opening assessed as ability to relax field-stimulated pig detrusor; assay type: functional, Sus scrofa; conditions: target entry is the homologue from another species
[4] = target: T2, Sulfonylurea receptor 2, Kir6.2 (Homo sapiens); test: Activity against pig bladder KATP channel opening assessed as ability to relax field-stimulated pig detrusor relative to P1075; assay type: functional; conditions: Sus scrofa; target entry is the homologue from another species

T1 sequence (Q14654 whole entry, canonical isoform): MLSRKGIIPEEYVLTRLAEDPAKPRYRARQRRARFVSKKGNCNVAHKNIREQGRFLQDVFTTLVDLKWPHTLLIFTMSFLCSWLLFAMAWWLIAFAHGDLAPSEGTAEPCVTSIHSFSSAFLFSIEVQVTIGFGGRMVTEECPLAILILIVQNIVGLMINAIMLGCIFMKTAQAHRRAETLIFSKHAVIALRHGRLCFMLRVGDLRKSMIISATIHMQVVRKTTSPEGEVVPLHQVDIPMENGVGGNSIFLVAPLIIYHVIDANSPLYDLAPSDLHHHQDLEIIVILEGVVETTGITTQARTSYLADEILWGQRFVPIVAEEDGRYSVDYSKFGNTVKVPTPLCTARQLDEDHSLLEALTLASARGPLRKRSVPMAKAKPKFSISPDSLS
T1 sequence (O60706 whole entry, canonical isoform): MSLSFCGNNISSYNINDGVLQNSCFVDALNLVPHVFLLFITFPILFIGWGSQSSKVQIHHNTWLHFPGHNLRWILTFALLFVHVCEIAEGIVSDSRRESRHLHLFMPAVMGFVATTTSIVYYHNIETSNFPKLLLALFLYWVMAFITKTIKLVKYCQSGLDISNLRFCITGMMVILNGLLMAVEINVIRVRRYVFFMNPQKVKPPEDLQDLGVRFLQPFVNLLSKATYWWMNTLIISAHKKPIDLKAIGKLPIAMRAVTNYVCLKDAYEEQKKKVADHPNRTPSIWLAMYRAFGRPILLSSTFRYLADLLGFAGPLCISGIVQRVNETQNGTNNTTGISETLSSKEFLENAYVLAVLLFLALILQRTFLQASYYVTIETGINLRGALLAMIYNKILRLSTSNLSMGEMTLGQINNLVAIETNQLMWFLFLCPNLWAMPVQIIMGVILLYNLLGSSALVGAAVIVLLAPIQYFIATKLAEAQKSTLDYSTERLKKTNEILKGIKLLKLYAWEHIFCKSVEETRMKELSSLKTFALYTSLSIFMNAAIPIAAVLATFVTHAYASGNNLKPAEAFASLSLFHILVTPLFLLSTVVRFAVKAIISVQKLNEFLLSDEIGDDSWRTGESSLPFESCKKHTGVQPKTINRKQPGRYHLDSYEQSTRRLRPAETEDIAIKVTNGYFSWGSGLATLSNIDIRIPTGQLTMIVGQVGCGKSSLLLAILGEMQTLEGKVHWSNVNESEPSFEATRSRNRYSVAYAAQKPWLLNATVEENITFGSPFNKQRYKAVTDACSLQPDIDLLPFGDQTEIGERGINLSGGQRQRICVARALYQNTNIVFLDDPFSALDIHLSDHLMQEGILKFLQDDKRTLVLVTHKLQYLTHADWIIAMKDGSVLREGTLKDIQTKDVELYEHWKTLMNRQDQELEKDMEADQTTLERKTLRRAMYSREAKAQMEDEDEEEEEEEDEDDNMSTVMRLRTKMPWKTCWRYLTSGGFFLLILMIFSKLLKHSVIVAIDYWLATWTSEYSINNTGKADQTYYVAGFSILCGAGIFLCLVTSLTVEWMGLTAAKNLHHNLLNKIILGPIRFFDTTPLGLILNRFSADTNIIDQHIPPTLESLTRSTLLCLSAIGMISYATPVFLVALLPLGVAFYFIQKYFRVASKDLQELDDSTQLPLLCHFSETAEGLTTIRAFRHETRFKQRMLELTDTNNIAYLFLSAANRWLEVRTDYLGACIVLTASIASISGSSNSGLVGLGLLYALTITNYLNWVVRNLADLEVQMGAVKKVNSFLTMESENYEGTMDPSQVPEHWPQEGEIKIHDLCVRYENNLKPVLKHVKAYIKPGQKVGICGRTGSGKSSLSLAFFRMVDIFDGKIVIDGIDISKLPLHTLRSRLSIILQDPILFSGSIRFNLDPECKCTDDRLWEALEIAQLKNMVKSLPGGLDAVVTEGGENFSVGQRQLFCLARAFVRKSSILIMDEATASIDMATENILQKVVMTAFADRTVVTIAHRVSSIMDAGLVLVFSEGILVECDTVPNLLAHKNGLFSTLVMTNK

SMILES | pEC50 [1] | Efficacy [2] | pEC50 [3] | Efficacy [4]
CC[C@@H]1OC(O)=C2C1=NC1=C(C(=O)OCC1)[C@H]2c1ccc(F)c(Br)c1 | 6.49 | 71% |  | 
CC1(C)OCC2=C(C1=O)C(c1ccc(F)c(Br)c1)C1=C(O)C(C)(C)OCC1=N2 (stereo unspecified) | 5.41 | 61% |  | 
CCC1(CC)OCC2=NC3=C(C(=O)COC3)C(c3ccc(F)c(Br)c3)C2=C1O (stereo unspecified) | 4.86 | 42% |  | 
CC1(C)OCC2=NC3=C(C(=O)COC3)C(c3ccc(F)c(Br)c3)C2=C1O (stereo unspecified) | 7.77 | 96% |  | 
CC1(C)OCC(=O)C2=C1N=C1COC(O)=C1C2c1ccc(F)c(Br)c1 (stereo unspecified) | 6.92 | 73% |  | 
CC1(C)OC(O)=C2C1=NC1=C(C(=O)COC1)C2c1ccc(F)c(Br)c1 (stereo unspecified) | 7.57 | 77% |  | 
O=C1CCCC2=C1[C@H](c1ccc(F)c(Br)c1)C1=C(CCS1(=O)=O)N2 | 6.80 | 90% |  | 
CC[C@H]1OC(O)=C2C1=NC1=C(C(=O)CSC1)[C@H]2c1ccc(F)c(Br)c1 [listing 1 of 2 here] |  |  | 6.02 | 
CC[C@H]1OC(O)=C2C1=NC1=C(C(=O)CSC1)[C@H]2c1ccc(F)c(Br)c1 [listing 2 of 2 here] |  |  |  | 38%
CCC[C@H]1OC(O)=C2C1=NC1=C(C(=O)COC1)[C@H]2c1ccc(F)c(Br)c1 (racemic) | 6.81 |  | 6.10 | 
CC[C@H]1OC(O)=C2C1=NC1=C(C(=O)COC1)[C@H]2c1ccc(F)c(Br)c1 (racemic) | 7.02 |  | 6.31 | 
CC[C@H]1OCC2=C(C1=O)[C@@H](c1ccc(F)c(Br)c1)C1=C(O)OCC1=N2 (racemic) | 5.99 | 97% |  | 
CC[C@@H]1CC(O)=C2C1=NC1=C(C(=O)COC1)[C@H]2c1ccc(F)c(Br)c1 (relative stereo) | 8.93 | 88% |  | 
CC[C@H]1OC(O)=C2C1=NC1=C(C(=O)OCC1)[C@H]2c1ccc(F)c(Br)c1 (relative stereo) | 5.30 | 54% |  | 
CC[C@@H]1OC(O)=C2C1=NC1=C(C(=O)CSC1)[C@H]2c1ccc(F)c(Br)c1 (relative stereo) | 6.81 | 74% |  | 
C[C@@H]1C2=C(C(=O)N1C)[C@H](c1ccc(F)c(Br)c1)C1=C(O)COCC1=N2 (relative stereo) | 6.50 | 92% |  | 
CC[C@H]1OCC(=O)C2=C1N=C1COC(O)=C1[C@@H]2c1ccc(F)c(Br)c1 (relative stereo) | 7.74 | 90% |  | 
C[C@H]1C2=C(C(=O)N1C)[C@H](c1ccc(F)c(Br)c1)C1=C(COCC1=O)N2 (relative stereo) | 8.56 | 102% |  | 
CC[C@@H]1OC(O)=C2C1=NC1=C(C(=O)OC1)[C@H]2c1ccc(F)c(Br)c1 (relative stereo) | 8.22 | 94% |  | 
CC[C@@H]1OCC(=O)C2=C1N=C1COC(O)=C1[C@@H]2c1ccc(F)c(Br)c1 (relative stereo) | 6.03 | 74% |  | 
CC[C@@H]1OC(O)=C2C1=NC1=C(C(=O)C(C)(C)OC1)[C@H]2c1ccc(F)c(Br)c1 (relative stereo) | 7.84 | 105% |  | 

SMILES | pEC50 [1] | Efficacy [2] | pEC50 [3] | Efficacy [4]
C[C@@H]1OC(=O)C2=C1NC1=C([C@H]2c2ccc(F)c(Br)c2)S(=O)(=O)CC1 (relative stereo) | 6.87 | 93% |  | 
C[C@H]1OC(=O)C2=C1NC1=C([C@H]2c2ccc(F)c(Br)c2)S(=O)(=O)CC1 (relative stereo) | 6.39 | 86% |  | 
C[C@H]1OC(=O)C2=C1NC1=C([C@H]2c2ccc(F)c(Br)c2)S(=O)(=O)CCC1 (relative stereo) | 6.65 | 99% |  | 
C[C@@H]1OC(=O)C2=C1NC1=C([C@H]2c2ccc(F)c(Br)c2)S(=O)(=O)CCC1 (relative stereo) | 7.25 | 102% |  | 
CC[C@H]1OC(O)=C2C1=NC1=C(C(=O)CSC1)[C@H]2c1ccc(F)c(Br)c1 (relative stereo) | 6.99 |  | 6.05 | 
C[C@@H]1OCC(=O)C2=C1N=C1COC(O)=C1[C@@H]2c1ccc(F)c(Br)c1 (relative stereo) | 6.99 | 73% |  | 
CCCC[C@@H]1OC(O)=C2C1=NC1=C(C(=O)COC1)[C@H]2c1ccc(F)c(Br)c1 (relative stereo) | 7.53 | 67% |  | 
COC[C@@H]1OC(O)=C2C1=NC1=C(C(=O)COC1)[C@H]2c1ccc(F)c(Br)c1 (relative stereo) | 8.01 | 100% |  | 
CC[C@H]1OC(O)=C2C1=NC1=C(C(=O)CCC1)[C@H]2c1ccc(F)c(Br)c1 (relative stereo) | 6.60 | 83% |  | 
CC[C@@H]1OC(O)=C2C1=NC1=C(C(=O)COC1(C)C)[C@H]2c1ccc(F)c(Br)c1 (relative stereo) | 5.76 | 59% |  | 
CC[C@@H]1OC(O)=C2C1=NC1=C(C(=O)CCC1)[C@H]2c1ccc(F)c(Br)c1 (relative stereo) | 7.25 | 87% |  | 
C[C@H]1OCC(=O)C2=C1N=C1COC(O)=C1[C@@H]2c1ccc(F)c(Br)c1 (relative stereo) | 8.74 | 96% |  | 
CC[C@H]1OC(O)=C2C1=NC1=C(C(=O)OC1)[C@H]2c1ccc(F)c(Br)c1 (relative stereo) | 7.14 | 74% |  | 
CC[C@@H]1OCC2=C(C1=O)[C@@H](c1ccc(F)c(Br)c1)C1=C(O)OCC1=N2 (stereo in doubt; 10a) [listing 1 of 2 here] | 6.11 |  | 5.57 | 
CC[C@@H]1OCC2=C(C1=O)[C@@H](c1ccc(F)c(Br)c1)C1=C(O)OCC1=N2 (stereo in doubt; 10a) [listing 2 of 2 here] |  | 83% |  | 86%
CC[C@@H]1OCC2=C(C1=O)[C@@H](c1ccc(F)c(Br)c1)C1=C(O)OCC1=N2 (stereo in doubt; 10b) [listing 1 of 2 here] | 5.86 |  | 6.05 | 
CC[C@@H]1OCC2=C(C1=O)[C@@H](c1ccc(F)c(Br)c1)C1=C(O)OCC1=N2 (stereo in doubt; 10b) [listing 2 of 2 here] |  | 46% |  | 95%
C[C@@H]1OC(O)=C2C1=NC1=C(C(=O)COC1)[C@H]2c1ccc(F)c(Br)c1 (stereo in doubt; 17a) [listing 1 of 2 here] | 9.04 |  | 7.45 | 
C[C@@H]1OC(O)=C2C1=NC1=C(C(=O)COC1)[C@H]2c1ccc(F)c(Br)c1 (stereo in doubt; 17a) [listing 2 of 2 here] |  | 105% |  | 97%
CC[C@H]1OC(O)=C2C1=NC1=C(C(=O)COC1)[C@H]2c1ccc(F)c(Br)c1 (stereo in doubt; 21a) [listing 1 of 2 here] | 5.14 |  | 5.53 | 
CC[C@H]1OC(O)=C2C1=NC1=C(C(=O)COC1)[C@H]2c1ccc(F)c(Br)c1 (stereo in doubt; 21a) [listing 2 of 2 here] |  | 54% |  | 94%

SMILES | pEC50 [1] | Efficacy [2] | pEC50 [3] | Efficacy [4]
CC(C)C[C@H]1OC(O)=C2C1=NC1=C(C(=O)COC1)[C@H]2c1ccc(F)c(Br)c1 (stereo in doubt; 31b) [listing 1 of 2 here] | 5.00 |  | 6.99 | 
CC(C)C[C@H]1OC(O)=C2C1=NC1=C(C(=O)COC1)[C@H]2c1ccc(F)c(Br)c1 (stereo in doubt; 31b) [listing 2 of 2 here] |  | 59% |  | 35%
CCC[C@H]1OC(O)=C2C1=NC1=C(C(=O)COC1)[C@H]2c1ccc(F)c(Cl)c1 (stereo in doubt; 39b) | 7.04 |  | 6.89 | 
CCC[C@H]1OC(O)=C2C1=NC1=C(C(=O)COC1)[C@H]2c1ccc(F)c(I)c1 (stereo in doubt; 41b) |  | 94% |  | 86%
CCC[C@H]1OC(O)=C2C1=NC1=C(C(=O)COC1)[C@H]2c1ccc(Br)c(Br)c1 (stereo in doubt; 45b) |  | 108% |  | 
CCC[C@H]1OC(O)=C2C1=NC1=C(C(=O)COC1)[C@H]2c1ccc(C)c(Br)c1 (stereo in doubt; 46a) |  | 81% |  | 
CCC[C@H]1OC(O)=C2C1=NC1=C(C(=O)COC1)[C@H]2c1ccc(C)c(Br)c1 (stereo in doubt; 46b) |  | 87% |  | 
CC[C@@H]1OCC(O)=C2C1=NC1=C(C(=O)COC1)[C@H]2c1ccc(F)c(Br)c1 (stereo in doubt; 70a) |  | 87% |  | 
CC[C@@H]1OCC(O)=C2C1=NC1=C(C(=O)COC1)[C@H]2c1ccc(F)c(Br)c1 (stereo in doubt; 70b) |  | 94% |  | 
CC[C@H]1OCC(O)=C2C1=NC1=C(C(=O)COC1)[C@H]2c1ccc(F)c(Cl)c1 (stereo in doubt; 72a) |  | 66% |  | 
CC[C@H]1OCC(O)=C2C1=NC1=C(C(=O)COC1)[C@H]2c1ccc(F)c(I)c1 (stereo in doubt; 73a) |  | 69% |  | 
CC[C@H]1OCC(O)=C2C1=NC1=C(C(=O)COC1)[C@H]2c1ccc(F)c(I)c1 (stereo in doubt; 73b) |  | 53% |  | 
CC[C@H]1OCC(O)=C2C1=NC1=C(C(=O)COC1)[C@H]2c1ccc(Cl)c(Cl)c1 (stereo in doubt; 74a) |  | 118% |  | 
CC[C@H]1OCC(O)=C2C1=NC1=C(C(=O)COC1)[C@H]2c1ccc(Cl)c(Br)c1 (stereo in doubt; 75a) |  | 89% |  | 
CC[C@H]1OCC(O)=C2C1=NC1=C(C(=O)COC1)[C@H]2c1ccc(Cl)c(Br)c1 (stereo in doubt; 75b) |  | 54% |  | 
CC[C@H]1OCC(O)=C2C1=NC1=C(C(=O)COC1)[C@H]2c1ccc(Br)c(Cl)c1 (stereo in doubt; 76a) |  | 76% |  | 
CC[C@H]1OCC(O)=C2C1=NC1=C(C(=O)COC1)[C@H]2c1ccc(Br)c(Br)c1 (stereo in doubt; 77a) |  | 120% |  | 
CC[C@H]1OCC(O)=C2C1=NC1=C(C(=O)COC1)[C@H]2c1ccc(Br)c(Br)c1 (stereo in doubt; 77b) |  | 104% |  | 
CC[C@H]1OCC(O)=C2C1=NC1=C(C(=O)COC1)[C@H]2c1ccc(C)c(Br)c1 (stereo in doubt; 78a) |  | 94% |  | 
CC[C@H]1OCC(O)=C2C1=NC1=C(C(=O)COC1)[C@H]2c1ccc(C)c(Br)c1 (stereo in doubt; 78b) |  | 56% |  | 
